These results are taken from publication PMC10363772 (RSC Advances, 2023).

Structures are written as SMILES. Values after ≈ are worked out from the molar mass of the structure shown.

The nature of data set [1]: DPPH free radical scavenging assay. Particulars: at 75 μg mL^−1. A digest of the protocol:
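Test samples were mixed with 3.0 mL of 0.1 mM DPPH in methanol, shaken vigorously, and held 30 min at room temperature in the dark. Absorbance was read at 515 nm and % scavenging calculated. BHT was the positive control and methanol the negative control.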

For data set [2], the system named is rat intestinal α-glucosidase. Put plainly: α-Glucosidase inhibition assay. It counts as biochemical. The following applies: for α-glucosidase inhibition: at 100 μg mL^−1.
Another data set concerns the target β-glucosidase. Put plainly: β-Glucosidase inhibition assay. The following applies: for β-glucosidase inhibition: at 100 μg mL^−1. In kind it is biochemical.
Data set [3] can be described thus: Solubility studies of nano-curcumin in water. In kind it is physicochemical. Particulars: deionized water. A digest of the protocol:
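Each test sample was stirred in 30 mL deionized water at room temperature for 24 h to make a saturated solution. Undissolved particles were removed by centrifugation, and the liquid was filtered through a PTFE membrane. The filtrate was diluted with an equal volume of deionized water, and dissolved curcumin was quantified by UV/Vis absorbance at 422 nm.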

In the next data set the target is T1, α-amylase (Sus scrofa, UniProt P00690).
T1 sequence (P00690 16-511): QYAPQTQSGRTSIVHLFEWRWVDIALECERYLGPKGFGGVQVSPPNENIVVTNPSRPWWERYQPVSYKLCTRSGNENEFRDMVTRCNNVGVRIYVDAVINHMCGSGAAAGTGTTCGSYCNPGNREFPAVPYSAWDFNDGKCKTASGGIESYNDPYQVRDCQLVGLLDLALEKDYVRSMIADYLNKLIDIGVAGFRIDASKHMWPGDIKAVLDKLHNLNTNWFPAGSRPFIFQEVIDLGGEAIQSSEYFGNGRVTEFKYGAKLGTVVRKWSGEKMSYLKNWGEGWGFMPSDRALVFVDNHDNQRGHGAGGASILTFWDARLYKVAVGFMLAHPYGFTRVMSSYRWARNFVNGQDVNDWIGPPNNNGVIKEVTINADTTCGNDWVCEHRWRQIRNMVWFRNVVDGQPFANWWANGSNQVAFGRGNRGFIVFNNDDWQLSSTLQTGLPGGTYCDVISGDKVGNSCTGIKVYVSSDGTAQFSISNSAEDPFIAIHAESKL
Kind of data set: α-Amylase inhibitory assay. In kind it is biochemical. The following applies: at 100 μg mL^−1.

As for `Cc1cc(C(C)(C)C)c(O)c(C(C)(C)C)c1` [BHT, Butylated hydroxytoluene], the “DPPH free radical scavenging activity” value in data set [1] was 50.48 ± 1.11%.
Regarding `COc1cc(/C=C/C(=O)CC(=O)/C=C/c2ccc(O)c(OC)c2)ccc1O` [Curcumin, diferuloylmethane], the “DPPH free radical scavenging activity” value in data set [1] is given as 45.63 ± 0.78%. In data set [2], this compound came in with a α-glucosidase inhibition of 47.87 ± 0.31%. On β-glucosidase, the “IC50, mean ± SD, β-Glucosidase” value came to 51.92 ± 0.14 µg/mL (≈ 141 µM) and the β-glucosidase inhibition is listed as 50.38 ± 0.11%. Moreover, the solubility at 24 h in data set [3] was found to be 0.98 µg/mL (≈ 2.66 µM). Further, in data set [3] (water, thermodynamic from solid), the solubility (thermodynamic) at 24 h was 2.68 µM (≈ 0.987 µg/mL).
On to `C[C@H]1O[C@H](O[C@H]2[C@H](O)[C@@H](O)[C@@H](O[C@H]3[C@H](O)[C@@H](O)C(O)O[C@@H]3CO)O[C@@H]2CO)[C@H](O)[C@@H](O)[C@@H]1N[C@H]1C=C(CO)[C@@H](O)[C@H](O)[C@H]1O` (stereo partly drawn) [Acarbose, acarbose], for which, in data set [2], the “IC50, mean ± SD, α-Glucosidase” value is 45.76 ± 0.13 µg/mL (≈ 70.9 µM) and the α-glucosidase inhibition came to 66.04 ± 0.18%. For the same compound, on β-glucosidase, the “IC50, mean ± SD, β-Glucosidase” value worked out at 45.55 ± 0.21 µg/mL (≈ 70.6 µM) and the β-glucosidase inhibition is reported as 66.05 ± 0.47%. The compound also yielded a α-amylase inhibition on α-amylase of 68.74 ± 0.28%.
